ChEMBL document CHEMBL3259606, “Discovery of novel inhibitors targeting the macrophage migration inhibitory factor via structure-based virtual screening and bioassays” (J Med Chem, 2014)
pIC50: −log10 of the molar value. Activity calls are given as the source filed them. The rule behind the calls is not given here.

Legend:
[1] = biological target: T1, Macrophage migration inhibitory factor (Homo sapiens, UniProt P14174); assay: (§1) Inhibition of recombinant human MIF tautomerase activity expressed in Escherichia coli using L-dopachrome methyl ester as substrate incubated for 30 mins prior to substrate addition measured for 3 mins
T1 sequence (P14174 whole entry): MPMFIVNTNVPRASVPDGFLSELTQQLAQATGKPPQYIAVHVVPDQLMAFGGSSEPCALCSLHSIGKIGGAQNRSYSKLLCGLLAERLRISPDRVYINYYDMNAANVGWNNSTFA

[2] = biological target: T2, Macrophage migration inhibitory factor (Homo sapiens) (UniProt P14174); assay: Inhibition of recombinant MIF (unknown origin)-induced mouse RAW264.7 cell chemotactic migration at 20 uM preincubated for 30 mins followed by macrophage addition measured every 15 mins for 4 hrs relative to control
T2 sequence (whole entry): T1 sequence (P14174 whole entry)
Method in brief: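 Recombinant MIF with or without compound placed in the lower chamber of a CIM-16 plate 30 min before RAW 264.7 cells (20,000/well, serum-free medium) added to the upper chamber. Impedance-based migration on xCELLigence RTCA-DP read every 15 min for 4 h. Heat-inactivated MIF as negative control; % of MIF-alone migration; mean ± SD, n = 3.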

[3] = biological target: T2, Macrophage migration inhibitory factor (Homo sapiens); assay: Inhibition of recombinant MIF (unknown origin)-induced ERK1/2 phosphorylation in mouse RAW264.7 cells at 20 uM preincubated for 30 mins followed by protein addition measured after 20 mins by Western blot analysis relative to control; assay type: cell-based
Method in brief: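 RAW 264.7 cells given compound 30 min before MIF (0.1 μg/mL). Lysates taken 20 min after stimulation, separated on 12% SDS-PAGE and immunoblotted for phospho-ERK1/2 and total ERK1/2 (loading control), ECL detection. Densitometry expressed as % of MIF-alone band intensity.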

[4] = biological target: T2, Macrophage migration inhibitory factor (Homo sapiens); assay: as §1
[5] = biological target: T2, Macrophage migration inhibitory factor (Homo sapiens); assay: (§2) Inhibition of recombinant MIF (unknown origin)-mediated glucocorticoid overriding activity in LPS-stimulated mouse RAW264.7 cells assessed as inhibition of dexamethasone-induced intracellular nitric oxide production at 20 uM preincubated for 30 mins followed by LPS challenge measured at 16 hrs by Griess assay relative to control; assay type: cell-based
Method in brief: (§3)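 RAW 264.7 cells, 5 × 10^4/well in triplicate, pretreated 30 min with dexamethasone (0.1 μM) plus recombinant MIF (0.2 μM) with or without compound, then stimulated with LPS (0.1 μg/mL). TNF-α in supernatant by sandwich ELISA at 4 h; NO in supernatant by Griess reagent at 16 h. Mean ± SD, n = 3, three independent experiments.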

[6] = biological target: T2, Macrophage migration inhibitory factor (Homo sapiens); assay: as §2, with “TNF-alpha” for “nitric oxide”, “4” for “16”, “ELISA” for “Griess assay”; assay type: cell-based; method in brief: as §3
[7] = tested on: RAW264.7; assay: Antiinflammatory activity in mouse RAW264.7 cells assessed as inhibition of LPS-induced nitrite production at 40 uM after 24 hrs by Griess assay; assay type: functional, cell-based
Method in brief: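 RAW 264.7 macrophages (DMEM, 5% heat-inactivated FBS, 37 °C, 5% CO2) incubated 24 h with 0.1 μg/mL LPS with or without compound; nitrite in supernatant by Griess reagent. Mean ± SD, n = 3, representative of three independent experiments.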

COc1ccc2c3c(c(=O)oc2c1OCC(=O)O)CCCC3
pIC50 [1]: 4.59

Cc1c(CCC(=O)O)c(=O)oc2cc(OCc3ccccc3Br)ccc12
pIC50 [1]: 4.64

COC(=O)C[C@H]1CC(c2ccc(O)cc2)=NO1
fold change (FC) [2]: 2.2 | inhibition [3]: Active | inhibition [4]: Dose-dependent effect | inhibition [5]: 128% | inhibition [6]: 128%

O=C(O)CCC(=O)Nc1nc(-c2cc3ccccc3oc2=O)cs1
pIC50 [1]: 3.99

COc1ccc(-c2cc(C)nc(SCc3cccc(C(=O)O)c3)n2)cc1
pIC50 [1]: 4.34

O=C(O)C[C@@H](Cc1ccccc1)c1ccco1
pIC50 [1]: 4.07

COc1cc(-c2nc3sc4c(c3c(=O)[nH]2)CCCC4)cc(Br)c1OCC(=O)O
pIC50 [1]: 4.65

COc1cc(-c2nc3ccccc3s2)cc(Br)c1OCC(=O)O
inhibition [7]: Active | inhibition [2]: 83% | inhibition [3]: 55% | inhibition [4]: Dose-dependent effect

COc1ccc(C(=O)O)cc1NC(=S)NC(=O)c1cc2ccccc2o1
inhibition [7]: Active | inhibition [3]: 59% | inhibition [4]: Dose-dependent effect | inhibition [5]: 131% | inhibition [6]: 131%

O=C(Nc1ccccc1C(=O)O)c1cc(S(=O)(=O)Nc2ccc(F)cc2)ccc1Cl
pIC50 [1]: 4.13

O=C(O)c1cccc(NC(=S)NC(=O)c2ccc(-c3ccccc3)cc2)c1
inhibition [7]: Active | inhibition [2]: 52% | inhibition [3]: 43% | inhibition [4]: Dose-dependent effect
